Assay results taken from ChEMBL document CHEMBL4732237, “Discovery of 4-alkoxy-2-aryl-6,7-dimethoxyquinolines as a new class of topoisomerase I inhibitors endowed with potent in vitro anticancer activity” (2021).

How the values were obtained:
Format in all cases: functional
OVCAR-5 = test: Growth inhibition of human OVCAR-5 cells at 10 uM incubated for 48 hrs by sulforhodamine B assay relative to control; conditions: read-out: GI
In short: (§1)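 NCI one-dose screen. Cells grown in RPMI 1640 with 5% FBS and 2 mM L-glutamine, plated and incubated 24 h at 37 °C, 5% CO2. DMSO-dissolved drug added, then 48 h further incubation. Adherent cells fixed with cold TCA, suspension cells fixed after settling. Stained with 0.4% SRB, absorbance read at 515 nm. Reported as percent growth relative to no-drug control and time-zero cell number.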

Malme-3M = test: Growth inhibition of human Malme-3M cells at 10 uM incubated for 48 hrs by sulforhodamine B assay relative to control; conditions: read-out: GI; in short: as §1
EKVX [1] = test: Growth inhibition of human EKVX cells at 10 uM incubated for 48 hrs by sulforhodamine B assay relative to control; conditions: read-out: GI
In short: (§2)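 NCI-60 single-dose screen. Cells were grown in RPMI 1640 with 5% FBS and 2 mM L-glutamine and plated 24 h before drug addition. Compound was added at one concentration in DMSO-derived medium and incubated for 48 h at 37 °C in 5% CO2. Read-out was SRB protein stain at 515 nm. Result is percent growth versus the no-drug control and the time-zero cell count; values below 0 indicate lethality.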

SF-268 = test: Growth inhibition of human SF-268 cells at 10 uM incubated for 48 hrs by sulforhodamine B assay relative to control; conditions: read-out: GI; in short: as §1
K562 = test: Growth inhibition of human K562 cells at 10 uM incubated for 48 hrs by sulforhodamine B assay relative to control; conditions: read-out: GI; in short: as §2
SNB-75 [2] = test: Growth inhibition of human SNB-75 cells at 10 uM incubated for 48 hrs by sulforhodamine B assay relative to control; conditions: read-out: GI; in short: as §1
OVCAR-8 = test: Growth inhibition of human OVCAR-8 cells at 10 uM incubated for 48 hrs by sulforhodamine B assay relative to control; conditions: read-out: GI; in short: as §1
MDA-MB-231 = test: Growth inhibition of human MDA-MB-231 cells incubated for 48 hrs by sulforhodamine B assay
In short: (§3)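 NCI five-dose screen covering 0.01–100 µM, prepared as 10-fold or ½-log dilutions from DMSO stock. Cells in RPMI 1640 with 5% FBS were exposed for 48 h at 37 °C after 24 h preincubation. Adherent cells were fixed with TCA (final 10%) and suspension cells were settled before fixing. Stain was SRB, read at 515 nm. GI50 = 50% reduction in net protein increase versus control, with Tz taken at drug addition.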

MDA-MB-435 = test: Growth inhibition of human MDA-MB-435 cells incubated for 48 hrs by sulforhodamine B assay; in short: as §3
UO-31 = test: Growth inhibition of human UO-31 cells at 10 uM incubated for 48 hrs by sulforhodamine B assay relative to control; conditions: read-out: GI
In short: (§4)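 NCI one-dose screen across a 59-line panel. Cells were grown in RPMI 1640 with 5% FBS and 2 mM L-glutamine, plated and pre-incubated 24 h, then exposed to drug for 48 h at 37 °C, 5% CO2. Adherent cells were fixed with cold TCA (10% final), stained with 0.4% SRB in 1% acetic acid and read at 515 nm. Result is percent growth relative to no-drug control and time-zero cell count.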

SW-620 = test: Growth inhibition of human SW-620 cells incubated for 48 hrs by sulforhodamine B assay
In short: (§5)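 NCI five-dose assay, with drug stocks in DMSO diluted in medium to five concentrations (10-fold or ½-log series). Cells in RPMI 1640/5% FBS were pre-incubated 24 h, and time-zero plates were TCA-fixed at drug addition. After 48 h at 37 °C, cells were TCA-fixed, SRB-stained and read at 515 nm. GI50 is from [(Ti-Tz)/(C-Tz)]×100 = 50, TGI from Ti = Tz, and LC50 from [(Ti-Tz)/Tz]×100 = -50.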

NCI-H522 = test: Growth inhibition of human NCI-H522 cells at 10 uM incubated for 48 hrs by sulforhodamine B assay relative to control; conditions: read-out: GI; in short: as §1
SNB-75 [3] = test: Growth inhibition of human SNB-75 cells incubated for 48 hrs by sulforhodamine B assay
In short: (§6)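 NCI five-dose screen (0.01–100 µM; five concentrations plus control). Cells grown in RPMI 1640/5% FBS/2 mM L-glutamine and preincubated 24 h, with time-zero plates TCA-fixed. Drug exposure 48 h at 37 °C, followed by SRB protein staining and reading at 515 nm. GI50 is the concentration at [(Ti-Tz)/(C-Tz)]×100 = 50.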

NCI-H226 = test: Growth inhibition of human NCI-H226 cells at 10 uM incubated for 48 hrs by sulforhodamine B assay relative to control; conditions: read-out: GI; in short: as §1
HOP-62 = test: Growth inhibition of human HOP-62 cells incubated for 48 hrs by sulforhodamine B assay; in short: as §3
SF-539 = test: Growth inhibition of human SF-539 cells at 10 uM incubated for 48 hrs by sulforhodamine B assay relative to control; conditions: read-out: GI; in short: as §1
A498 = test: Growth inhibition of human A498 cells at 10 uM incubated for 48 hrs by sulforhodamine B assay relative to control; conditions: read-out: GI; in short: as §4
EKVX [4] = test: Growth inhibition of human EKVX cells incubated for 48 hrs by sulforhodamine B assay; in short: as §3
HCT-116 = test: Growth inhibition of human HCT-116 cells incubated for 48 hrs by sulforhodamine B assay; in short: as §3
A549 = test: Growth inhibition of human A549 cells incubated for 48 hrs by sulforhodamine B assay; in short: as §3
U-251 = test: Growth inhibition of human U-251 cells incubated for 48 hrs by sulforhodamine B assay; in short: as §5
NCI/ADR-RES = test: Growth inhibition of human NCI/ADR-RES cells incubated for 48 hrs by sulforhodamine B assay; in short: as §6
SK-MEL-5 = test: Growth inhibition of human SK-MEL-5 cells at 10 uM incubated for 48 hrs by sulforhodamine B assay relative to control; conditions: read-out: GI; in short: as §1
MDA-MB-468 = test: Growth inhibition of human MDA-MB-468 cells incubated for 48 hrs by sulforhodamine B assay; in short: as §3
PC-3 = test: Growth inhibition of human PC-3 cells incubated for 48 hrs by sulforhodamine B assay; in short: as §6
HCC 2998 = test: Growth inhibition of human HCC 2998 cells incubated for 48 hrs by sulforhodamine B assay; in short: as §3

Row | Compound | inhibition of growth at 10 µM (OVCAR-5) [%] | inhibition of growth at 10 µM (Malme-3M) [%] | inhibition of growth at 10 µM (EKVX [1]) [%] | inhibition of growth at 10 µM (SF-268) [%] | inhibition of growth at 10 µM (K562) [%] | inhibition of growth at 10 µM (SNB-75 [2]) [%] | inhibition of growth at 10 µM (OVCAR-8) [%] | GI50 (MDA-MB-231) [nM] | GI50 (MDA-MB-435) [nM] | GI50 (SW-620) [nM] | GI50 (SNB-75 [3]) [nM] | GI50 (HOP-62) [nM] | GI50 (EKVX [4]) [nM] | GI50 (HCT-116) [nM] | GI50 (A549) [nM] | GI50 (U-251) [nM] | GI50 (NCI/ADR-RES) [nM] | GI50 (MDA-MB-468) [nM] | GI50 (PC-3) [nM] | GI50 (HCC 2998) [nM] | further results
1 | COc1cc2nc(-c3ccc(Cl)cc3)cc(OCCCN3CCCC3)c2cc1OC | 62 | 62 | 62 | 62 | 62 | 62 | 62 | 907 | 2720 | 3120 | 1730 | 1380 | 1210 | 699 | 1520 | 1790 | 683 | 1280 | 1760 | 1860 | inhibition of growth at 10 µM (UO-31): 62%; inhibition of growth at 10 µM (NCI-H522): 62%; inhibition of growth at 10 µM (NCI-H226): 62%; inhibition of growth at 10 µM (SF-539): 62%; inhibition of growth at 10 µM (A498): 62%; inhibition of growth at 10 µM (SK-MEL-5): 62%
2 | COc1cc2nc(-c3ccc(Cl)cc3)cc(OCCCN3CCOCC3)c2cc1OC | 62 | 62 | 62 | 62 | 62 | 62 | 62 | 1010 | 1900 | 3570 | 2060 | 1980 | 1730 | 1590 | 2020 | 1920 | 1150 | 1830 | 2630 | 1970 | inhibition of growth at 10 µM (UO-31): 62%; inhibition of growth at 10 µM (NCI-H522): 62%; inhibition of growth at 10 µM (NCI-H226): 62%; inhibition of growth at 10 µM (SF-539): 62%; inhibition of growth at 10 µM (A498): 62%; inhibition of growth at 10 µM (SK-MEL-5): 62%
3 | COc1cc2nc(-c3ccc(C(F)(F)F)cc3)cc(OCCCN3CCC(O)CC3)c2cc1OC |  |  |  |  |  |  |  | 919 | 2760 | 3530 | 2580 | 1800 | 1030 | 671 | 1650 | 2120 | 847 | 1630 | 3660 | 4070 | 
4 | COc1cc2nc(-c3ccc(Cl)cc3)cc(OCCCN3CCCCC3)c2cc1OC | 62 | 62 | 62 | 62 | 62 | 62 | 62 | 666 | 2440 | 3090 | 1980 | 2370 | 1470 | 828 | 1900 | 1890 | 898 | 1390 | 1740 | 2340 | inhibition of growth at 10 µM (UO-31): 62%; inhibition of growth at 10 µM (NCI-H522): 62%; inhibition of growth at 10 µM (NCI-H226): 62%; inhibition of growth at 10 µM (SF-539): 62%; inhibition of growth at 10 µM (A498): 62%; inhibition of growth at 10 µM (SK-MEL-5): 62%
5 | COc1cc2nc(-c3ccc(C(F)(F)F)cc3)cc(OCCCN3CCCC3)c2cc1OC |  |  |  |  |  |  |  | 565 | 709 | 1620 | 1850 | 1030 | 982 | 456 | 653 | 1050 | 458 | 885 | 1070 | 1450 | 
